Measurements as given in ChEMBL document CHEMBL4130600, “Keikipukalides, Furanocembrane Diterpenes from the Antarctic Deep Sea Octocoral Plumarella delicatissima” (J Nat Prod, 2018).
The source made the active and inactive calls. The calls are words filed in the database; no cut-off is given here.

Tests used:
Leishmania donovani = test: Antileishmanial activity against Leishmania donovani MHOM/SD/75/1246/130 axenic amastigotes infected in mouse J774A.1 cells after 72 hrs by Draq5 staining based assay; type: functional, organism-based; conditions: MHOM/SD/75/1246/130, J774.A1, 72 h
Procedure, shortened: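 Amastigotes grown axenically at 37 °C in RPMI 1640, pH 5.5, with Hepes, MES, hemin, xanthine, Tween-80 and 20% heat-inactivated FBS. Parasites added 10:1 to 2000 J774A.1 macrophages per well, 24 h at 37 °C, 5% CO2, then extracellular parasites washed off. Compounds from 10 μg/mL, 1:2 serial dilution, 72 h. Fixed in 2% paraformaldehyde, Draq5 stain, imaged; amastigotes per 500 macrophages counted for IC50.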

A549 = test: Cytotoxicity against human A549 cells after 72 hrs by CellTiter 96 AQueous one solution cell proliferation assay; type: cell-based; conditions: A549, 72 h
Procedure, shortened: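 A549 cells seeded at 1440 cells/well in F12K with 10% FBS and 1% penicillin–streptomycin, with compounds in doubling dilutions from 50 μg/mL final. Incubated 72 h at 37 °C, 5% CO2. MTS added 4 h before the end, OD read at 490 nm. Controls were cells with media and media alone.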

Enterococcus faecium = test: Antibacterial activity against drug-resistant Enterococcus faecium; type: functional, organism-based
Staphylococcus aureus = test: Antibacterial activity against drug-resistant Staphylococcus aureus; type: functional, organism-based
Klebsiella pneumoniae = test: Antibacterial activity against drug-resistant Klebsiella pneumoniae; type: functional, organism-based
Acinetobacter baumannii = test: Antibacterial activity against drug-resistant Acinetobacter baumannii; type: functional, organism-based
Pseudomonas aeruginosa = test: Antibacterial activity against drug-resistant Pseudomonas aeruginosa; type: functional, organism-based
Enterobacter = test: Antibacterial activity against drug-resistant Enterobacter; type: functional, organism-based
Naegleria fowleri = test: […] activity against Naegleria fowleri; type: functional, organism-based
Clostridioides difficile = test: Antibacterial activity against Clostridium difficile; type: functional, organism-based

Compound	IC50 (Leishmania donovani) [µM]	IC50 (A549) [µM]	Activity (Enterococcus faecium)	Activity (Staphylococcus aureus)	Activity (Klebsiella pneumoniae)	Activity (Acinetobacter baumannii)	Activity (Pseudomonas aeruginosa)	Activity (Enterobacter)	Activity (Naegleria fowleri)	Activity (Clostridioides difficile)
C=C(C)[C@@H]1C/C=C2\C(=O)O[C@@H](C[C@@]3(C)O[C@@H]3C3=CC(C=O)=C(C1)O3)[C@@H]2OC(C)=O	8.8	> 50	inactive	inactive	inactive	inactive	inactive	inactive	inactive	inactive
C=C(C)[C@@H]1/C=C/[C@]23O[C@H]2[C@H](C[C@@]2(C)O[C@@H]2C2=CC(C=O)=C(C1)O2)OC3=O	> 28	> 50	inactive	inactive	inactive	inactive	inactive	inactive	inactive	inactive
C=C(C)[C@@H]1CCC2=C[C@H](C[C@@]3(C)O[C@@H]3C3=CC(C=O)=C(C1)O3)OC2=O	1.9	> 50	inactive	inactive	inactive	inactive	inactive	inactive	inactive	inactive
CCCCCCCCCCCCCCCCOP(=O)([O-])OCC[N+](C)(C)C [MILTEFOSINE]	6.2									
C=C(C)[C@@H]1CC(=O)[C@H]2[C@H](C1)[C@@H]1C(=O)O[C@@H]3C[C@]4(C)O[C@H]2C(=O)[C@@H]4[C@H]13	4.4	> 50	inactive	inactive	inactive	inactive	inactive	inactive	inactive	inactive
C=C(C)[C@H]1CC2=C(C=O)C=C(O2)[C@H]2O[C@]2(C)C[C@H]2C=C(C(=O)O2)[C@@H](OC(C)=O)C1	8.8	> 50	inactive	inactive	inactive	inactive	inactive	inactive	inactive	inactive
C=C(C)[C@@H]1/C=C/[C@]23O[C@H]2[C@H](C[C@](C)(O)[C@@H](OC(C)=O)C2=CC(C=O)=C(C1)O2)OC3=O	12	> 50	inactive	inactive	inactive	inactive	inactive	inactive	inactive	inactive
C=C(C)[C@H]1CC2=C(C=O)C=C(O2)[C@H]2O[C@]2(C)C[C@@H]2OC(=O)/C(=C\[C@H]1OC(C)=O)[C@H]2OC(C)=O	8.5	> 50	inactive	inactive	inactive	inactive	inactive	inactive	inactive	inactive
